According to ChEMBL document CHEMBL4706717, “Covalent Occlusion of the RORγt Ligand Binding Pocket Allows Unambiguous Targeting of an Allosteric Site” (ACS Med Chem Lett, 2021):
The source made the active and inactive calls. The calls are words filed in the database; no cut-off is given here.

Columns and labels:
[1] = target: T1, Peroxisome proliferator-activated receptor gamma (Homo sapiens) (UniProt P37231); assay: Binding affinity to PPARgamma (unknown origin)
T1 sequence (whole entry): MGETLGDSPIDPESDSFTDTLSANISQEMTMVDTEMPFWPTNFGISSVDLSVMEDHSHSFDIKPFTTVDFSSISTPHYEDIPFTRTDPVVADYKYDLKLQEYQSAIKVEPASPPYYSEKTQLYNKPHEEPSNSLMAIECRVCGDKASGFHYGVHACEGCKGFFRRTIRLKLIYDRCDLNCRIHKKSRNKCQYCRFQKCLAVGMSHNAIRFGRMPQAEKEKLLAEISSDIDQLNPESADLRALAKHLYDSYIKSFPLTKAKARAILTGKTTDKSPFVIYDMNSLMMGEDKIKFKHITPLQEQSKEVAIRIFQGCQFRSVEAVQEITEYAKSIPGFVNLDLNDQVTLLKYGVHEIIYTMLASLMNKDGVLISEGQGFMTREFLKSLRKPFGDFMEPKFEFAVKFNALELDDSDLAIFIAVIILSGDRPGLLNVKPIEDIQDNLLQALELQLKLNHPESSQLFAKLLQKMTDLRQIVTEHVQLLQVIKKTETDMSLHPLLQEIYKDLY

[2] = target: T2, Nuclear receptor ROR-gamma (Homo sapiens, UniProt P51449); assay: Orthosteric inverse agonist activity at recombinant human N-terminal His6-tagged RORgammat ligand binding domain (265 to 518 residues) expressed in Escherichia coli BL21 (DE3) assessed as reduction in coactivator, N-terminal biotinylated SRC-1 box2 peptide recruitment incubated for 60 mins by TR-FRET assay
T2 sequence (P51449 whole entry): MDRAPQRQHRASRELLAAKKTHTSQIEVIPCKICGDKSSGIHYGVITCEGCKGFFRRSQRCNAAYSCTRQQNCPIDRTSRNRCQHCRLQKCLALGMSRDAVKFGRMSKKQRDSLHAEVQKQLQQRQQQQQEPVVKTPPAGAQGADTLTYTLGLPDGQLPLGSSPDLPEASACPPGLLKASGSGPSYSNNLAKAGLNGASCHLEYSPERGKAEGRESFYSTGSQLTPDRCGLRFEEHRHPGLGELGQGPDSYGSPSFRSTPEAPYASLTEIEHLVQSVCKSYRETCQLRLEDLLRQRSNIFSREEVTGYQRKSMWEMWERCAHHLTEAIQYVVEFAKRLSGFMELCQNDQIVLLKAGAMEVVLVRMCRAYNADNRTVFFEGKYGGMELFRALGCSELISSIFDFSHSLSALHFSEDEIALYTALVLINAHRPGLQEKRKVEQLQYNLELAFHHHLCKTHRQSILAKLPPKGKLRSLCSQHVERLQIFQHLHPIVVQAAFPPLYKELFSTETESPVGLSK

[3] = target: T3, Nuclear receptor ROR-gamma (Homo sapiens) (UniProt P51449); conditions: filed as inverse agonist, dose 10.0 µM
T3 sequence (whole entry): T2 sequence (P51449 whole entry)

[4] = target: T3, Nuclear receptor ROR-gamma (Homo sapiens); conditions: filed as inverse agonist, dose 10.0 µM; remark: listed apart in the source
[5] = species on record: Homo sapiens; assay: Binding affinity to recombinant human N-terminal His6-tagged RORgammat ligand binding domain (265 to 507 residues) Cys320Ala mutant expressed in Escherichia coli BL21 (DE3) incubated for overnight by Q-TOF-MS analysis
Outline: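 Ligation of His6-RORγt LBD (residues 265-507, used for mutagenesis work) at 20 μM with 5-10 eq probe in 50 mM TRIS (pH 5.3-5.8), 50 mM NaCl, 5 mM CHAPS, 0.1% BSA, continuous mixing overnight at 4°C or RT; LC-MS Q-TOF, deconvoluted spectra; percent ligation from ratio of mass peaks.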

[6] = target: T3, Nuclear receptor ROR-gamma (Homo sapiens); assay: (§1) Orthosteric agonist activity at 2-chloro-N-(2,6-dimethylphenyl)-5-nitrobenzamide-ligated recombinant human N-terminal His6-tagged RORgammat ligand binding domain (265 to 518 residues) expressed in Escherichia coli BL21 (DE3) assessed as increase in coactivator, N-terminal biotinylated SRC-1 box2 peptide recruitment in presence of 2-chloro-N-(2,6-dimethylphenyl)-5-nitrobenzamide incubated for 60 mins by TR-FRET assay
Outline: (§2)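 Dose response: probe and His6-RORγt LBD (265-518, 20 μM) co-titrated (1.4x series, top 10 eq, 200 μM) in pH 5.8 TRIS/NaCl/CHAPS/BSA buffer overnight (4°C or RT per compound). Then 100 nM LBD, 100 nM biotin-SRC-1 box2, Tb anti-His, d2-streptavidin in HEPES pH 7.5, 150 mM NaCl, 5 mM DTT, 0.1% BSA, 0.1 mM CHAPS, 1% DMSO; top probe 1 μM; 60 min RT; 665/620 nm ratio; four-parameter fit; triplicate, ≥2 experiments.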

[7] = target: T3, Nuclear receptor ROR-gamma (Homo sapiens); assay: as §1, with “GW9662-ligated” for “2-chloro-N-(2,6-dimethylphenyl)-5-nitrobenzamide-ligated”, “GW9662” for “2-chloro-N-(2,6-dimethylphenyl)-5-nitrobenzamide”; outline: as §2
[8] = target: T3, Nuclear receptor ROR-gamma (Homo sapiens); assay: as §1, with “2-chloro-5-nitro-N-o-tolylbenzamide-ligated” for “2-chloro-N-(2,6-dimethylphenyl)-5-nitrobenzamide-ligated”, “2-chloro-5-nitro-N-o-tolylbenzamide” for “2-chloro-N-(2,6-dimethylphenyl)-5-nitrobenzamide”; outline: as §2
[9] = target: T3, Nuclear receptor ROR-gamma (Homo sapiens); assay: Orthosteric agonist activity at 2-chloro-5-nitro-N-(2-(trifluoromethyl)phenyl)benzamide-ligated recombinant human N-terminal His6-tagged RORgammat ligand binding domain (265 to 518 residues) expressed in Escherichia coli BL21 (DE3) assessed as increase in coactivator, N-terminal biotinylated SRC-1 box2 peptide recruitment in presence of 2-chloro-5-nitro-N-(2-(trifluoromethyl)phenyl)benzamide incubated for 60 mins by TR-FRET assay; outline: as §2

Activity [1]	Compound	also measured
Active	Cc1ccc(NC(=O)c2cc([N+](=O)[O-])ccc2Cl)cc1	
Active	CC(C)NC(=O)c1cc([N+](=O)[O-])ccc1Cl	
inactive	O=C(Nc1ccccc1)c1cc(Cl)ccc1[N+](=O)[O-]	
Active	O=C(Nc1ccc([N+](=O)[O-])cc1)c1cc([N+](=O)[O-])ccc1Cl	
Active	Cc1cccc(NC(=O)c2cc([N+](=O)[O-])ccc2Cl)c1	
Active	O=C(NCc1ccccc1)c1cc([N+](=O)[O-])ccc1Cl	
inactive	O=C(c1cc([N+](=O)[O-])ccc1Cl)n1cccc1	
Active	C=CCNC(=O)c1cc([N+](=O)[O-])ccc1Cl	
	C[C@H]1O[C@@H](O[C@H]2[C@@H](O)C[C@H](O[C@H]3[C@@H](O)C[C@H](O[C@H]4CC[C@@]5(C)[C@H](CC[C@@H]6[C@@H]5C[C@@H](O)[C@]5(C)[C@@H](C7=CC(=O)OC7)CC[C@]65O)C4)O[C@@H]3C)O[C@@H]2C)C[C@H](O)[C@@H]1O	ΔTm [3]: -0.2 °C
	O=C(O)c1ccc(NCc2c(-c3c(Cl)cccc3C(F)(F)F)noc2-c2cc[nH]c2)cc1	ΔTm [4]: 2.1 °C
	O=C(Nc1ccccc1)c1cc([N+](=O)[O-])ccc1Cl	Activity [5]: inactive; IC50 [2]: 86 nM
Active	COc1ccc(NC(=O)c2cc([N+](=O)[O-])ccc2Cl)cc1	
	CC(C)CCC[C@@H](C)[C@H]1CC[C@H]2[C@@H]3CC=C4C[C@@H](O)CC[C@]4(C)[C@H]3CC[C@]12C	Activity [6]: inactive; Activity [7]: inactive; Activity [8]: inactive; Activity [9]: inactive
Active	O=C(NC1CCCCC1)c1cc([N+](=O)[O-])ccc1Cl	

Compound	Activity [1]	also measured
Cc1ccccc1NC(=O)c1cc([N+](=O)[O-])ccc1Cl	Active	IC50 [2]: 77 nM
O=C(Nc1ccsc1)c1cc([N+](=O)[O-])ccc1Cl	Active	IC50 [2]: 122 nM
